From PubChem
Shown are actives, neighbours in structure and some others; about 1.5% of the full set was active somewhere.
APJ antagonist: antagonists of human APJ apelin receptor; AID 2521; CHO-K1 APJ beta-arrestin complementation, luminescence; 330,000 tested, 0.32% active; inhibition, % at 20 µM;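 active = inhibition above about 40% at 20 µM, limit read from the data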;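 also: cells challenged with 10 nM apelin-13 agonist together with compound; plate controls were apelin-13 plus DMSO wells for no effect and DMSO wells lacking apelin-13 for full effect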
APJ agonist: agonists of human APJ apelin receptor | 330,000 tested, 0.11% active | activation, % at 20 µM | P35414 | CHO-K1 APJ PathHunter beta-arrestin, luminescence; 0% DMSO wells, 100% apelin;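 active = activation more than six SD over the plate average, tested at 20 µM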;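 also: 0% = DMSO alone and 100% = apelin-13 at 10 nM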
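Test system – PathHunter CHO-K1 APJ (AGTRL-1) beta-arrestin reporter cells · Input – 1000 cells/well · Compound – single test compound dose, 20 µM final, 1% DMSO · Times – compound stimulation 90 min at 25 °C, detection 60 min · Technique – beta-gal luminescence · Read-out basis – APJ–arrestin association signal · Control set – negative DMSO alone, positive Apelin-13 at 10 nM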
EBI2 antag: blocks human EBI2 receptor beta-arrestin signaling; 360,000 tested, 0.81% active; EBI2 beta-arrestin recruitment, luminescence, 7a,25-OHC stimulated; AID 651636; inhibition, % at 5 µM; in the data active = inhibition above about 38%;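 also: enzyme fragment complementation signal reports receptor beta-arrestin coupling in cells; 0% = agonist plus DMSO wells and 100% = wells without agonist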
Target sequence (P32249 whole entry, looked up, the tested form may be a part): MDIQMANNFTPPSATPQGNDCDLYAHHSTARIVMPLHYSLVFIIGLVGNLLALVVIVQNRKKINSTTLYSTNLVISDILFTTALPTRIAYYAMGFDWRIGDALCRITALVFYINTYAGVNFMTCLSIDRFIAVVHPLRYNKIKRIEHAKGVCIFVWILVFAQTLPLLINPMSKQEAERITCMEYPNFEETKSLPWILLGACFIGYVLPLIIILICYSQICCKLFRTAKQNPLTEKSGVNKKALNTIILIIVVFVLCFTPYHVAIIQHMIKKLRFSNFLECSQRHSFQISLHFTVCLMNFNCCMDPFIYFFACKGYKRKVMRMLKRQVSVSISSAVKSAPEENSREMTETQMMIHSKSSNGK
CCR6 antagonist: blocks CCL20-driven beta-arrestin recruitment at human CCR6; inhibition, % at 20 µM; 340,000 tested, 0.49% active; CHO-K1 CCR6 PathHunter beta-arrestin, luminescence, CCL20-stimulated;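 active = compounds whose inhibition of the agonist-driven luminescence signal at 20 µM reaches about 50%, limit read from the data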;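 also: cells stimulated with CCL20 at 14 nM final; plate controls were DMSO with CCL20 for no effect and DMSO without agonist for full effect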
CXCR6 block: inhibitors of human CXCR6 receptor; O00574; inhibition, % at 20 µM; 360,000 tested, 0.36% active; CHO-K1 PathHunter CXCR6 beta-arrestin, luminescence; AID 602244; in the data active = inhibition above about 34%, passing the limit was not always enough;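 also: antagonist mode with CXCL16 agonist at 10 nM final; 0% = 10 nM CXCL16 with DMSO and 100% = unstimulated wells without agonist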
* hit, by the source's call.

COc1cc(/C=N/NC(=O)C(Cc2c[nH]c3ccccc23)NC(=O)OCc2ccccc2)cc([N+](=O)[O-])c1O (configuration not stated) was read as EBI2 antag 17, CCR6 antagonist 46 and CXCR6 block 24.
For Cc1n[nH]c(C)c1Sc1ccccc1N=Cc1cc(Cl)cc([N+](=O)[O-])c1O the results were APJ antagonist 23, APJ agonist -2, EBI2 antag 14, CCR6 antagonist 44 and CXCR6 block 55*.
For CCN(CC)CCN1C(=O)/C(=C\c2ccc(Cl)c([N+](=O)[O-])c2)SC1=Nc1ccc(OC)cc1 the results were APJ antagonist 21, APJ agonist -1, EBI2 antag 73*, CCR6 antagonist 25 and CXCR6 block 1.
`Cc1ccc(-c2nc3cc(N)ccc3o2)cc1` gave APJ antagonist -1, APJ agonist -4, EBI2 antag -11, CCR6 antagonist -5 and CXCR6 block -10.
Screening COc1cc(/C=C2\COC/C(=C\c3cc(OC)c(OC)c(OC)c3)C2=O)cc(OC)c1OC returned EBI2 antag 45*, CCR6 antagonist 55* and CXCR6 block 39*.
Cc1cccc(Nc2nc(-c3ccncc3)cs2)c1 was read as APJ antagonist -14, APJ agonist -1, EBI2 antag 34, CCR6 antagonist -25 and CXCR6 block -6.
CC1=C(c2ccccc2)C=NNCC1=O was read as EBI2 antag -8, CCR6 antagonist -3 and CXCR6 block 6.
`COC(=O)C1=CN(c2ccc(OC)cc2)C(N)=C(C#N)C1c1ccccc1F` (configuration not stated) gave EBI2 antag -1.
`COCCN=c1scc(-c2ccc3c(c2)NC(=O)CO3)n1/N=C(\C)c1ccc(O)cc1` gave APJ antagonist 0, APJ agonist -6, EBI2 antag 37 and CXCR6 block 56*.
For CC1=C(C(=O)OCC2CCCO2)C(c2ccccc2OC(C)C)C2=C(CC(c3ccco3)CC2=O)N1 (configuration not stated) the results were APJ antagonist 12, APJ agonist -6, EBI2 antag -2, CCR6 antagonist -2 and CXCR6 block 13.
O=C1NC[C@H](c2ccccc2)OC(=O)[C@@H](Cc2ccc(F)cc2)CC/C=C/C[C@H]1CC(=O)N(CCO)Cc1ccccc1 was read as EBI2 antag 4, CCR6 antagonist 33 and CXCR6 block 37.
COc1ccc(-c2cc(C(=O)N3CCN(c4ccccc4)CC3)no2)cc1 was read as APJ antagonist -3, APJ agonist 0, EBI2 antag 33, CCR6 antagonist 7 and CXCR6 block 0.
CCN(CC)c1ccc(/C=C2/SC(=O)N(C(C)C)C2=O)o1 was read as EBI2 antag 42*, CCR6 antagonist 46 and CXCR6 block 24.
Screening O=C1/C(=C\c2ccc(O)cc2)SC(=S)N1c1cccnc1 returned APJ antagonist 57*, APJ agonist -11, EBI2 antag 15, CCR6 antagonist 64* and CXCR6 block 49*.
Screening COc1cccc(NC(=O)N2CCN(c3cccc(C)c3C)CC2)c1 returned APJ antagonist -12, APJ agonist 0, EBI2 antag 78*, CCR6 antagonist 12 and CXCR6 block 5.
`Cc1cccc(C(O)c2ncc(-c3ccccc3)[nH]2)c1C` (configuration not stated) gave EBI2 antag -2 and CXCR6 block -3.
CCOC(=O)CS(=O)(=O)c1nc(-c2ccc(F)cc2)cc(C(F)(F)F)n1 was read as APJ antagonist 35, APJ agonist -1, EBI2 antag 60*, CCR6 antagonist 52* and CXCR6 block 67*.
